Columns and labels:
BJ [1] = experiment: Cell cycle arrest in human BJ cells assessed as accumulation at sub-G1 phase at 5 uM after 48 hrs; format: cell-based
Outline: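 Isogenic normal and fully transformed BJ fibroblasts (hTert, small t, shRNAs to p53 and pRb, H-RasV12-ER) exposed to 5 μM for 48 h. Percentage of cells in sub-G1 phase determined as a cell death measure.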

[2] = Selectivity index, ratio of IC50 for human BJ cells to IC50 for human BJ cells transformed with hTert, small t, shRNAs against p53 and pRb and H-RasV12-ER; format: functional
Outline: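 Normal BJ fibroblasts and transformed BJ fibroblasts were grown at 37 °C in 5% CO₂ with 10% FBS, seeded at 2.5×10^3 cells/well for 24 h, then treated for 72 h at 0.5% v/v final DMSO. MTT at 0.5 mg/mL was added for 3 h, formazan was dissolved in DMSO and absorbance read at 570 nm. IC50 came from sigmoidal fits of three independent determinations. The index is normal-cell IC50 over transformed-cell IC50.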

HeLa [3] = experiment: Antiproliferative activity against human HeLa cells after 72 hrs by MTT assay; format: functional
Outline: (§1)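 Cells cultured at 37 °C, 5% CO₂ in medium with 10% FBS and penicillin/streptomycin, used within 12-20 passages. Seeded at 2.5×10^3 cells/well for 24 h, then compound added from DMSO stocks at 200-fold final concentration (final DMSO 0.5% v/v). After 72 h, 0.5 mg/mL MTT for 3 h, formazan dissolved in DMSO, A570 read. IC50 from sigmoidal fit; three independent determinations.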

SNU1 = experiment: Antiproliferative activity against human SNU1 cells after 72 hrs by MTT assay; format: functional; conditions: SNU1, 72 h; outline: as §1
[4] = Antiproliferative activity against human hTERT-RPE1 cells after 72 hrs by MTT assay; format: cell-based, TERT-RPE1; outline: as §1
HCT-15 = experiment: Antitumor activity against human HCT15 cells xenografted in BALB/c athymic nu/nu mouse assessed as tumor growth inhibition at 20 mg/kg, ip bid administered 12 days relative to control; format: functional; conditions: HCT-15, ip, 288 h, read-out: TGI
Outline: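 Female BALB/c nu/nu mice (5-7 weeks) given 5×10^6 HCT15 cells subcutaneously in flank. At 100–300 mm³, randomized into groups of 6. Dosed IP twice daily for 12 days at 20 mg/kg in 10% DMSO, 50% PEG400, deionized water pH 5.0, vs vehicle. Tumor volumes tracked; mean ± SEM, two-way ANOVA vs vehicle.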

BJ [5] = experiment: Antiproliferative activity against human BJ cells assessed as reduction in cell viability at 5 uM incubated for 2 days followed by compound washout measured after 11 days by cell counting method; format: cell-based; conditions: 48 h
Outline: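 Normal BJ fibroblasts synchronized in G1 by 2-day serum starvation (0.1% FBS), released into 10% FBS medium and exposed to 5 μM for 2, 4 or 11 days. After 2 or 4 days drug removed and growth continued in fresh medium up to 11 days. Total cell numbers by automated counter; mean ± S.D., n>6.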

SNU-16 = experiment: Antiproliferative activity against human SNU16 cells after 72 hrs by MTT assay; format: functional; conditions: SNU-16, 72 h; outline: as §1
Salmonella typhimurium = experiment: Genotoxicity in Salmonella typhimurium TA100 after 48 hrs in presence of S9 mix by Ames test; format: toxicity, organism-based; conditions: salmonella enterica subsp. enterica serovar typhimurium
[6] = Antiproliferative activity against human ARPE19 cells after 72 hrs by MTT assay; format: cell-based; conditions: ARPE-19 cells; outline: as §1
[7] = Antiproliferative activity against human WI38 cells after 72 hrs by MTT assay; format: cell-based; conditions: WI-38 cells; outline: as §1
Huh-7 = experiment: Antiproliferative activity against human HuH7 cells after 72 hrs by MTT assay; format: functional; conditions: Huh-7, 72 h; outline: as §1
[8] = Intrinsic clearance in pooled female rat liver microsomes assessed per mg protein at 3 uM preincubated for 5 mins followed by NADPH addition measured after 45 mins by LC-MS/MS method; format: ADME, microsome; conditions: read-out: CLH
Outline: (§2)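 Pooled female or male rat liver microsomes (0.3 mg protein/mL) with substrate at final 3 μM in 0.1 M phosphate pH 7.4. Pre-incubated 5 min at 37 °C, then started with NADPH (final 1 mM). Sampled at 0–45 min in triplicate, quenched with cold acetonitrile plus internal standard. Parent measured by LC-MS/MS. Midazolam as positive control; no-NADPH negative control.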

HeLa [9] = experiment: Potency index, ratio of autophagy induction of test compound to chloroquine in human HeLa cells; format: functional
[10] = Antiproliferative activity against human SNU216 cells after 72 hrs by MTT assay; format: functional; conditions: SNU-216, 72 h; outline: as §1
SCH = experiment: Antiproliferative activity against human SCH cells after 72 hrs by MTT assay; format: functional; outline: as §1
HeLa [11] = experiment: Inhibition of colony formation in human HeLa cells at 0.6 uM after 7 days by plate colony counting method relative to control; format: functional; conditions: 168 h
Outline: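 Anchorage-independent growth: HeLa cells (1×10^4 per well) in 0.4% soft agar layered over 1% agar. Compound added at final 0.15, 0.3, 0.6, 1.25, 2.5 and 5 μM. HeLa colonies counted.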

[12] = Antiproliferative activity against human SNU620 cells after 72 hrs by MTT assay; format: functional; conditions: SNU620, 72 h; outline: as §1
AGS = experiment: Antiproliferative activity against human AGS cells after 72 hrs by MTT assay; format: functional; outline: as §1
[13] = Antiproliferative activity against human IMR90 cells after 72 hrs by MTT assay; format: cell-based; conditions: IMR-90 cells; outline: as §1
[14] = Antiproliferative activity against human NCC24 cells after 72 hrs by MTT assay; format: functional; outline: as §1
SNU-449 = experiment: Antiproliferative activity against human SNU449 cells after 72 hrs by MTT assay; format: functional; conditions: SNU-449, 72 h; outline: as §1
HGC-27 = experiment: Antiproliferative activity against human HGC27 cells after 72 hrs by MTT assay; format: functional; conditions: HGC-27, 72 h; outline: as §1
[15] = Antiproliferative activity against human HEp-3 cells after 72 hrs by MTT assay; format: functional; outline: as §1
[16] = Intrinsic clearance in pooled male rat liver microsomes assessed per mg protein at 3 uM preincubated for 5 mins followed by NADPH addition measured after 45 mins by LC-MS/MS method; format: ADME, microsome; conditions: read-out: CLH; outline: as §2
HeLa [17] = experiment: Induction of autophagy in human HeLa cells assessed as increase in LC3-2 to LC3-1 ratio at 2.5 uM after 6 hrs by immunoblot analysis relative to control; format: functional
Outline: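 HeLa cells exposed 6 h to test agent (0.625–10 μM series) or chloroquine (1.25–100 μM series) vs DMSO; lysed in 1% Triton buffer (25 mM Tris pH 8.0, 150 mM NaCl, DTT, protease/phosphatase inhibitors), 14% SDS-PAGE, immunoblot with anti-LC3, anti-pH3(Ser10), β-actin loading. LC3-II/LC3-I band intensity ratio expressed relative to DMSO control.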

N#C/C(=C\c1cccc2cnccc12)c1c[nH]c2ccccc12
Activity (BJ [1]): Non-Toxic
Ratio IC50 [2]: 8.5
GI50 (HeLa [3]): 1.4 µM
GI50 (SNU1): 0.9 µM
GI50 at 72 h [4]: 5.2 µM
inhibition in vivo at 20 mg/kg (HCT-15): 74%
Activity (BJ [5]): Non-Toxic
GI50 (SNU-16): 1 µM
Activity (Salmonella typhimurium): Non-Toxic
GI50 at 72 h [6]: > 10 µM
GI50 at 72 h [7]: 3.4 µM
GI50 (Huh-7): 1.2 µM
microsomal CLint at 3 µM [8]: 59 µL/min/mg
Ratio (HeLa [9]): 4 - 10
GI50 [10]: 1.9 µM
GI50 (SCH): 1.7 µM
inhibition at 0.6 µM (HeLa [11]): 50%
GI50 [12]: 1 µM
GI50 (AGS): 1.1 µM
GI50 at 72 h [13]: 5.8 µM
GI50 [14]: 1.2 µM
GI50 (SNU-449): 2.3 µM
GI50 (HGC-27): 1.2 µM
GI50 [15]: 3.7 µM
microsomal CLint at 3 µM [16]: 299 µL/min/mg
fold change (FC) (HeLa [17]): 3
